# What was measured:
# Details in all cases: stereoisomer not certain
# OR1G1 (Homo sapiens) = biological target: T1, OR1G1 (Homo sapiens) (UniProt P47890)
# T1 sequence (whole entry): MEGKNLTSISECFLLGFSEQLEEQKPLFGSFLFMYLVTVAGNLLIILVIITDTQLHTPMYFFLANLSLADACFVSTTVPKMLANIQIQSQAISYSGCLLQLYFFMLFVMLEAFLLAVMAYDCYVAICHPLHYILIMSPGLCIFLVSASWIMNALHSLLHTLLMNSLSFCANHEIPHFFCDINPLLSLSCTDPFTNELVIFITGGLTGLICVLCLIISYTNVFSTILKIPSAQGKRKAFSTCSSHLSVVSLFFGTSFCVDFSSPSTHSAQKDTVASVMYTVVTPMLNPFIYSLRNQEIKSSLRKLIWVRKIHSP
# Procedure, shortened: (§1)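 Each entry records the cell line, G-protein, co-transfected protein and tags used. Methods varied with the source, often transient luciferase assays in mammalian cell lines. A receptor–molecule pair is called responsive (active) if the original authors judged its signal statistically different from baseline and non-responsive (inactive) otherwise.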
# OR1A2 (Homo sapiens) = biological target: T2, OR1A2 (Homo sapiens) (UniProt Q9Y585)
# T2 sequence (whole entry): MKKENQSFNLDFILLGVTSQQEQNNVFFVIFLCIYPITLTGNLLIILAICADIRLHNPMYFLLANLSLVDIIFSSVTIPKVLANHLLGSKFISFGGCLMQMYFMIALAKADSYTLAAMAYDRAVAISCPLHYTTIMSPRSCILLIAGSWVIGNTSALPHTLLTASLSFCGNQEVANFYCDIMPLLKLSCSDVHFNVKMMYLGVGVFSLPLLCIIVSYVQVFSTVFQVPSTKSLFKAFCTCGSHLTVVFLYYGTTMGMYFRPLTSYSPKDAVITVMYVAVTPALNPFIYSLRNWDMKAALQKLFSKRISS
# Procedure, shortened: as §1
# OR1D2 (Homo sapiens) = biological target: T3, OR1D2 (Homo sapiens) (UniProt P34982)
# T3 sequence (whole entry): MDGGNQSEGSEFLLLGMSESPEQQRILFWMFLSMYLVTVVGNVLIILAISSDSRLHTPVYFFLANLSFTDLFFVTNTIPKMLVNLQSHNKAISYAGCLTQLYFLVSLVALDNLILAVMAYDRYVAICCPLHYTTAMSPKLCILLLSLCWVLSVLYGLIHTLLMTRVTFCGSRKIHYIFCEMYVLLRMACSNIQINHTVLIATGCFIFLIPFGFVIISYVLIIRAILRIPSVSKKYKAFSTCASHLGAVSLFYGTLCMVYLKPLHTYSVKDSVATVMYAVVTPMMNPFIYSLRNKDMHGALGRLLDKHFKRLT
# Procedure, shortened: as §1
# OR1B1 = system: OR1B1
# OR1B1, sequence (as listed by the source): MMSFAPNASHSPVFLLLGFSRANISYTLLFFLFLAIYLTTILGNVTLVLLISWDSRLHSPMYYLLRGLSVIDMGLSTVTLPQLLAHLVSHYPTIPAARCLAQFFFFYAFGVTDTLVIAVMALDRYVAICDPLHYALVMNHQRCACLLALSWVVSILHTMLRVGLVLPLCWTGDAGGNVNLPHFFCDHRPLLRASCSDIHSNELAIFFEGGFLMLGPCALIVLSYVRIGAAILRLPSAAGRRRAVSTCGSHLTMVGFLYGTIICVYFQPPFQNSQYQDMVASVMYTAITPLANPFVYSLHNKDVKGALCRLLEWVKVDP
# Procedure, shortened: as §1
# OR1C1 (Homo sapiens) = OR1C1 (Homo sapiens) (UniProt Q15619)
# OR1C1 (Homo sapiens), sequence (Q15619 whole entry): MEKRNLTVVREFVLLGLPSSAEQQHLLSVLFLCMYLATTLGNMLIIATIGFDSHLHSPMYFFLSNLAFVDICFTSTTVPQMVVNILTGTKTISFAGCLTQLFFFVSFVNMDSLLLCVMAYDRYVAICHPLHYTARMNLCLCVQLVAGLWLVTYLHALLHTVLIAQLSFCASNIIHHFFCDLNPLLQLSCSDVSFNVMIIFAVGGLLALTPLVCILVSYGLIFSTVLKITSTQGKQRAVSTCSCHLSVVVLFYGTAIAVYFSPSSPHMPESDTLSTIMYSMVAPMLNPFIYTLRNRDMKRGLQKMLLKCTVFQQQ
# Procedure, shortened: as §1
# OR1D4 (Homo sapiens) = OR1D4 (Homo sapiens) (UniProt P47884)
# OR1D4 (Homo sapiens), sequence (P47884 whole entry): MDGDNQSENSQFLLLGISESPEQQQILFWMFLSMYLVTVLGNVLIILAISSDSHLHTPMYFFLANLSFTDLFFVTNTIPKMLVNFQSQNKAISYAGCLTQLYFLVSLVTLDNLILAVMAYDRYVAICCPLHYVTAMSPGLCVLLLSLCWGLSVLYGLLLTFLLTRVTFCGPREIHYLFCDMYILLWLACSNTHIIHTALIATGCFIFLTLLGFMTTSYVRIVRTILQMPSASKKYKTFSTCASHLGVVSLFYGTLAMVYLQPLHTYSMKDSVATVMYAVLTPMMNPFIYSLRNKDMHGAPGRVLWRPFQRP
# Procedure, shortened: as §1
# OR1D5 (Homo sapiens) = OR1D5 (Homo sapiens) (UniProt P58170)
# OR1D5 (Homo sapiens), sequence (P58170 whole entry): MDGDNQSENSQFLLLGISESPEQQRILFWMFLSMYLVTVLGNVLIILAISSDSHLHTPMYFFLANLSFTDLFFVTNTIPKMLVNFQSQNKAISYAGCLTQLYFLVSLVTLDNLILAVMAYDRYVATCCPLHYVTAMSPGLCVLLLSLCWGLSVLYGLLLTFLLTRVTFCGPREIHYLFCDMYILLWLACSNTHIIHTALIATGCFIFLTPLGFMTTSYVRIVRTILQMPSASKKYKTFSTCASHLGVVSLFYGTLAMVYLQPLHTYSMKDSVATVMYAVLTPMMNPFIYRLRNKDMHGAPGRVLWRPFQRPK
# Procedure, shortened: as §1
# OR1E2 (Homo sapiens) = OR1E2 (Homo sapiens) (UniProt P47887)
# OR1E2 (Homo sapiens), sequence (P47887 whole entry): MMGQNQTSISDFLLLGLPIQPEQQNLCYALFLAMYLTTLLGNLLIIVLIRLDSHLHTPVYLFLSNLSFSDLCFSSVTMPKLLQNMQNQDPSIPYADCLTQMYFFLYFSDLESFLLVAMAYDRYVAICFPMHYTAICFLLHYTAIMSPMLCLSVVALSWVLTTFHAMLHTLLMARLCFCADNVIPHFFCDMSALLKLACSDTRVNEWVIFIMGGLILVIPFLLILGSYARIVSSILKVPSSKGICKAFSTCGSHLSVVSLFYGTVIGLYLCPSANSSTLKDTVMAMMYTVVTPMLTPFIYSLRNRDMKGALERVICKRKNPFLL
# Procedure, shortened: as §1
# OR1E3 (Homo sapiens) = OR1E3 (Homo sapiens) (UniProt Q8WZA6)
# OR1E3 (Homo sapiens), sequence (Q8WZA6 whole entry): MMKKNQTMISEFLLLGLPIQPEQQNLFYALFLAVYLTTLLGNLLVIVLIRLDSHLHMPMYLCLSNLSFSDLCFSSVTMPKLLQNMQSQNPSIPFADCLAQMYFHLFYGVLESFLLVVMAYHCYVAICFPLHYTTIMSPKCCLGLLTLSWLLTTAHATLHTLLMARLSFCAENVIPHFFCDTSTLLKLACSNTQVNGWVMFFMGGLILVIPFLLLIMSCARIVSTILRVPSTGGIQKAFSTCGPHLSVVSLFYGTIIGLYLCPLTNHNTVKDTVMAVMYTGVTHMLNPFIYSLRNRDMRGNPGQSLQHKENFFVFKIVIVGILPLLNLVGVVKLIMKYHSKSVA
# Procedure, shortened: as §1
# OR1F1 (Homo sapiens) = OR1F1 (Homo sapiens) (UniProt O43749)
# OR1F1 (Homo sapiens), sequence (O43749 whole entry): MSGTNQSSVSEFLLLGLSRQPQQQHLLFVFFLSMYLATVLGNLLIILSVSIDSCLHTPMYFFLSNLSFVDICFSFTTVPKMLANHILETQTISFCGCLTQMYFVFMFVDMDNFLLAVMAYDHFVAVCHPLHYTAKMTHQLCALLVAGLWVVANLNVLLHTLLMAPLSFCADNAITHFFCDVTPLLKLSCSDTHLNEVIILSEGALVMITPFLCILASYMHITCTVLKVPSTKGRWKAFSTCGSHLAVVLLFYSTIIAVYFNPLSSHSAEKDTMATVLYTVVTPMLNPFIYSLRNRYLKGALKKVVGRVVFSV
# Procedure, shortened: as §1
# OR1F12P (Homo sapiens) = OR1F12P (Homo sapiens) (UniProt Q8NHA8)
# OR1F12P (Homo sapiens), sequence (Q8NHA8 whole entry): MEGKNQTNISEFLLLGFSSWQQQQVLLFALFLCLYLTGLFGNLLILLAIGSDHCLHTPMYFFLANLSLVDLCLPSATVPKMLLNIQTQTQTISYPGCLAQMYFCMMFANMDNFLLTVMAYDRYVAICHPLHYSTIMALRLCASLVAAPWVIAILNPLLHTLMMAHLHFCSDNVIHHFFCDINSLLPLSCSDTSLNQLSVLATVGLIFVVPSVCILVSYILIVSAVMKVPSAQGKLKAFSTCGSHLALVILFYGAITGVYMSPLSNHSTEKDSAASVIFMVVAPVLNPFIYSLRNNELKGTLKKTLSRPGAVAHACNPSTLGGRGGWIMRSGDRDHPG
# Procedure, shortened: as §1
# OR1I1 (Homo sapiens) = OR1I1 (Homo sapiens) (UniProt O60431)
# OR1I1 (Homo sapiens), sequence (O60431 whole entry): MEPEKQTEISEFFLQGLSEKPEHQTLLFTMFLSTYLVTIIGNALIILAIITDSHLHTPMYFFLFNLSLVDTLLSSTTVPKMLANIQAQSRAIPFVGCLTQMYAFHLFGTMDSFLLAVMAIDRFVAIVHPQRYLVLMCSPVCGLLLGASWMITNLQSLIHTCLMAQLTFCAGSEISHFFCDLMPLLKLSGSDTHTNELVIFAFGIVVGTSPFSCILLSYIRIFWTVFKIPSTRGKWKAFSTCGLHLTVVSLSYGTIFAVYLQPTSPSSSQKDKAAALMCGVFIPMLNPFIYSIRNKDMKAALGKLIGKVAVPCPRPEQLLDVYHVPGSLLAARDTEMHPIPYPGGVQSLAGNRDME
# Procedure, shortened: as §1
# OR1J1 (Homo sapiens) = OR1J1 (Homo sapiens) (UniProt Q8NGS3)
# OR1J1 (Homo sapiens), sequence (Q8NGS3 whole entry): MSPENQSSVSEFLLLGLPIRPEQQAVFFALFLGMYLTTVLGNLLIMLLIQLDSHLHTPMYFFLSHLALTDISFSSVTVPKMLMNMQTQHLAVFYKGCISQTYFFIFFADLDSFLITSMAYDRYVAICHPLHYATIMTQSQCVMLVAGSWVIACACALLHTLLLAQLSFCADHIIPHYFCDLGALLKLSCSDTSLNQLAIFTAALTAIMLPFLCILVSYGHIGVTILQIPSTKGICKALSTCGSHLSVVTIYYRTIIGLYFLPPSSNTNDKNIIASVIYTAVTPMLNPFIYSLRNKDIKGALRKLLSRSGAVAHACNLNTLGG
# Procedure, shortened: as §1
# OR1K1 (Homo sapiens) = OR1K1 (Homo sapiens) (UniProt Q8NGR3)
# OR1K1 (Homo sapiens), sequence (Q8NGR3 whole entry): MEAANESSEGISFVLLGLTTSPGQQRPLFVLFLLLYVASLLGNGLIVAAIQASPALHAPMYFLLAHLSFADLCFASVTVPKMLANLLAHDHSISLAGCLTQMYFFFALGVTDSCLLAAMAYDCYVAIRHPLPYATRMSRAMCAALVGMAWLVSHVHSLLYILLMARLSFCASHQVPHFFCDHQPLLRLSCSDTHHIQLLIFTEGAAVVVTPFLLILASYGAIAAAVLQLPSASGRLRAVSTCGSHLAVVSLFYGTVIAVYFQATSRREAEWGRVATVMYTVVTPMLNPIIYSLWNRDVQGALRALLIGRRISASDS
# Procedure, shortened: as §1
# OR1A2 G256C W293C = system: OR1A2 G256C W293C
# Procedure, shortened: as §1
# OR1E1 (Homo sapiens) = OR1E1 (Homo sapiens) (UniProt P30953)
# OR1E1 (Homo sapiens), sequence (P30953 whole entry): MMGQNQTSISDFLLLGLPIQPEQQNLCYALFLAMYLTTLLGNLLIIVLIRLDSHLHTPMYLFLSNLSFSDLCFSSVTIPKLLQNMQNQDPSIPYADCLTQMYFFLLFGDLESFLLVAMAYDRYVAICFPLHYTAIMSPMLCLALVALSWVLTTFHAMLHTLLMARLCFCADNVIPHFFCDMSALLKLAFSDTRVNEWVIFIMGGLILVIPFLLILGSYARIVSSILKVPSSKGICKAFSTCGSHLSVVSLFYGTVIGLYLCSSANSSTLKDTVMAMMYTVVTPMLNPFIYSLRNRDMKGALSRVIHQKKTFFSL
# Procedure, shortened: as §1
# OR1E2 = system: OR1E2
# OR1E2, sequence (as listed by the source): as the sequence (P47887 whole entry) above, with C27R counted along it
# Procedure, shortened: as §1
# OR1F1 = system: OR1F1
# OR1F1, sequence (as listed by the source): as the sequence (O43749 whole entry) above, with F75S counted along it
# Procedure, shortened: as §1
# OR1J2 (Homo sapiens) = OR1J2 (Homo sapiens) (UniProt Q8NGS2)
# OR1J2 (Homo sapiens), sequence (Q8NGS2 whole entry): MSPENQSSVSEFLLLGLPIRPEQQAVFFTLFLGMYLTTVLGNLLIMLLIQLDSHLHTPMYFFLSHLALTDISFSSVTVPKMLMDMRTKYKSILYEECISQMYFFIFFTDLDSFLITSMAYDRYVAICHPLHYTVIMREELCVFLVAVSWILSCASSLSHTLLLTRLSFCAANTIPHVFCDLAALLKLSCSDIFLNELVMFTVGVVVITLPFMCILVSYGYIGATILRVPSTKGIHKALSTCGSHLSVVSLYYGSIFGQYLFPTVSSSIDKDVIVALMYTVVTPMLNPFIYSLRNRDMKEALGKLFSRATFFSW
# Procedure, shortened: as §1
# OR1J4 (Homo sapiens) = OR1J4 (Homo sapiens) (UniProt Q8NGS1)
# OR1J4 (Homo sapiens), sequence (Q8NGS1 whole entry): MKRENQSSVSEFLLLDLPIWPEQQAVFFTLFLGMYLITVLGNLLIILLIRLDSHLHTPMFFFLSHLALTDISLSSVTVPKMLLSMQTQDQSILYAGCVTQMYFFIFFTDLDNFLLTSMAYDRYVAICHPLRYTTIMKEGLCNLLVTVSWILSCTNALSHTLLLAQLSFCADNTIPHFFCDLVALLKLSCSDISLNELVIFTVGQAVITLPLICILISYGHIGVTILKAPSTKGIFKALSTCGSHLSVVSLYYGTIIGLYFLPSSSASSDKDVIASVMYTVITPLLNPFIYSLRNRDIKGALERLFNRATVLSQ
# Procedure, shortened: as §1
smiles,measurement,setting,value
C=CCc1ccc2c(c1)OCO2,odorant receptor agonist call,OR1G1 (Homo sapiens),active
O=C([O-])Cc1ccccc1,odorant receptor agonist call,OR1A2 (Homo sapiens),inactive
c1ccncc1,odorant receptor agonist call,OR1G1 (Homo sapiens),active
COc1ccc(C=O)cc1,odorant receptor agonist call,OR1G1 (Homo sapiens),inactive
CCCCC(Br)C(=O)O (stereo not drawn),odorant receptor agonist call,OR1A2 (Homo sapiens),inactive
CCCCCCC(Br)C(=O)O (stereo not drawn),odorant receptor agonist call,OR1A2 (Homo sapiens),inactive
CCCC(Br)C(=O)O (stereo not drawn),odorant receptor agonist call,OR1A2 (Homo sapiens),inactive
CC(C=O)Cc1ccc2c(c1)OCO2 (stereo not drawn),odorant receptor agonist call,OR1A2 (Homo sapiens),active
same,odorant receptor agonist call,OR1D2 (Homo sapiens),inactive
same,odorant receptor agonist call,OR1G1 (Homo sapiens),inactive
CC(=O)CCc1ccc2c(c1)OCO2,odorant receptor agonist call,OR1G1 (Homo sapiens),active
C=CCc1ccc(OC)cc1,odorant receptor agonist call,OR1G1 (Homo sapiens),inactive
CCC(Br)C(=O)O (stereo not drawn),odorant receptor agonist call,OR1A2 (Homo sapiens),inactive
ClC=CCl,odorant receptor agonist call,OR1A2 (Homo sapiens),inactive
O=CC=Cc1ccccc1,odorant receptor agonist call,OR1D2 (Homo sapiens),inactive
Cc1c([N+](=O)[O-])c(C)c([N+](=O)[O-])c(C(C)(C)C)c1[N+](=O)[O-],odorant receptor agonist call,OR1A2 (Homo sapiens),inactive
same,odorant receptor agonist call,OR1B1,inactive
same,odorant receptor agonist call,OR1C1 (Homo sapiens),inactive
same,odorant receptor agonist call,OR1D4 (Homo sapiens),inactive
same,odorant receptor agonist call,OR1D5 (Homo sapiens),inactive
same,odorant receptor agonist call,OR1E2 (Homo sapiens),inactive
same,odorant receptor agonist call,OR1E3 (Homo sapiens),inactive
same,odorant receptor agonist call,OR1F1 (Homo sapiens),inactive
same,odorant receptor agonist call,OR1F12P (Homo sapiens),inactive
same,odorant receptor agonist call,OR1G1 (Homo sapiens),inactive
same,odorant receptor agonist call,OR1I1 (Homo sapiens),inactive
same,odorant receptor agonist call,OR1J1 (Homo sapiens),inactive
same,odorant receptor agonist call,OR1K1 (Homo sapiens),inactive
C=CCOC(=O)Cc1ccccc1,odorant receptor agonist call,OR1A2 (Homo sapiens),inactive
same,odorant receptor agonist call,OR1A2 G256C W293C,inactive
same,odorant receptor agonist call,OR1B1,inactive
same,odorant receptor agonist call,OR1C1 (Homo sapiens),inactive
same,odorant receptor agonist call,OR1D2 (Homo sapiens),inactive
same,odorant receptor agonist call,OR1D5 (Homo sapiens),inactive
same,odorant receptor agonist call,OR1E1 (Homo sapiens),inactive
same,odorant receptor agonist call,OR1E2 (Homo sapiens),inactive
same,odorant receptor agonist call,OR1E2,inactive
same,odorant receptor agonist call,OR1F1 (Homo sapiens),inactive
same,odorant receptor agonist call,OR1F12P (Homo sapiens),inactive
same,odorant receptor agonist call,OR1F1,inactive
same,odorant receptor agonist call,OR1G1 (Homo sapiens),inactive
same,odorant receptor agonist call,OR1I1 (Homo sapiens),inactive
same,odorant receptor agonist call,OR1J1 (Homo sapiens),inactive
same,odorant receptor agonist call,OR1J2 (Homo sapiens),inactive
same,odorant receptor agonist call,OR1J4 (Homo sapiens),inactive
same,odorant receptor agonist call,OR1K1 (Homo sapiens),inactive
O=Cc1ccccc1,odorant receptor agonist call,OR1D2 (Homo sapiens),inactive
same,odorant receptor agonist call,OR1G1 (Homo sapiens),active
